Assay results taken from ChEMBL document CHEMBL3352699 (J Med Chem, 2014).
Converted amounts (≈) assume the structure as drawn. One block for each molecule: values may come before it.

Key:
[1] = Octanol-water partition coefficient, log D of the compound at pH 7.4 by shake flask method; type: physicochemical
[2] = target: T1, Pyroglutamylated RF-amide peptide receptor (Homo sapiens, UniProt Q96P65); assay: Inhibition of human GPR103 receptor expressed in CHOK1 cells by IP-1 assay; type: cell-based, CHO-K1
T1 sequence (Q96P65 whole entry): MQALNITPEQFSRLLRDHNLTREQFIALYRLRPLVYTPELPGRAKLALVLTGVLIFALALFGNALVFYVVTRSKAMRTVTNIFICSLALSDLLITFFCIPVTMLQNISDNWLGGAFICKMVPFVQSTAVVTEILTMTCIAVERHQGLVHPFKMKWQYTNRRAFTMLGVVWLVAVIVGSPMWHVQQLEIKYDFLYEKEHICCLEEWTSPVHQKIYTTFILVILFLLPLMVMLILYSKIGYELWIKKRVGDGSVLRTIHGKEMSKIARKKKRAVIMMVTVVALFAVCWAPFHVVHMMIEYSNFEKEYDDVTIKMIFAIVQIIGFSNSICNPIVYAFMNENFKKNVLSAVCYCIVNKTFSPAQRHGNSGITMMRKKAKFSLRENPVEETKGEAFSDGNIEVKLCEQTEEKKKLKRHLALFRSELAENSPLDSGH
Method in brief: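 Cryopreserved human QRFP/GPR103 receptor cell line thawed in stimulation buffer, preincubated with compound at 37 °C, 5% CO2, then stimulated with hQRFP43 at EC80 for 50 min at 37 °C. IP-1 read by HTRF (665/620 nm ratio). IC50 mean of N = 2−52 determinations, one to three replicates per concentration; CIR 2.0, MDR 2.8.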

[3] = Solubility of the compound in HBSS buffer at pH 7.4 after 18 hrs by LC/MS/MS analysis; type: physicochemical
[4] = target: T1, Pyroglutamylated RF-amide peptide receptor; assay: Displacement of [125I]QRFP43 from human GPR103 receptor expressed in HEK cells after 90 mins incubation by scintillation counting; type: cell-based, HEK293
Method in brief: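 HEK membranes overexpressing human GPR103 incubated with compound and 0.25 nM 125I-hQRFP43 in 50 mM Tris pH 7.4, 1 mM EDTA, 0.1% BSA at 30 °C for 90 min. Bound radioligand separated by vacuum filtration and counted by scintillation. IC50 mean of N = 2−5 determinations, one replicate per concentration; CIR 1.7, MDR 2.1.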

Cytochrome P450 2C19 = Cytochrome P450 2C19 (Homo sapiens, UniProt P33261); assay: Inhibition of human recombinant CYP2C19 after 20 to 50 mins by high-throughput fluorescence assay; type: ADME; conditions: recombinant enzyme
[5] = target: Sodium channel protein type 5 subunit alpha (Homo sapiens, UniProt Q14524); assay: Inhibition of human Nav1.5 expressed in CHO cells by electrophysiology assay; type: cell-based
[6] = Intrinsic clearance in human liver microsomes; type: ADME; conditions: read-out: CLH
Method in brief: (§1)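 Intrinsic clearance corrected for unspecific binding in the incubations. CIR 1.4 for human hepatocytes, 1.7 for human liver microsomes.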

[7] = Inhibition of mouse GPR103B receptor expressed in CHO cells by IP-1 assay; type: cell-based
Method in brief: (§2)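 CHO cells overexpressing mouse GPR103A or GPR103B thawed in stimulation buffer, preincubated with compound at 37 °C, 5% CO2, then stimulated with hQRFP43 at EC80 for 50 min at 37 °C. IP-1 measured by HTRF (665/620 nm ratio).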

Cytochrome P450 2C8 = target: T2, Cytochrome P450 2C8 (Homo sapiens, UniProt P10632); assay: Inhibition of human recombinant CYP2C8 after 20 to 50 mins by high-throughput fluorescence assay; type: ADME; conditions: recombinant enzyme
T2 sequence (P10632 whole entry): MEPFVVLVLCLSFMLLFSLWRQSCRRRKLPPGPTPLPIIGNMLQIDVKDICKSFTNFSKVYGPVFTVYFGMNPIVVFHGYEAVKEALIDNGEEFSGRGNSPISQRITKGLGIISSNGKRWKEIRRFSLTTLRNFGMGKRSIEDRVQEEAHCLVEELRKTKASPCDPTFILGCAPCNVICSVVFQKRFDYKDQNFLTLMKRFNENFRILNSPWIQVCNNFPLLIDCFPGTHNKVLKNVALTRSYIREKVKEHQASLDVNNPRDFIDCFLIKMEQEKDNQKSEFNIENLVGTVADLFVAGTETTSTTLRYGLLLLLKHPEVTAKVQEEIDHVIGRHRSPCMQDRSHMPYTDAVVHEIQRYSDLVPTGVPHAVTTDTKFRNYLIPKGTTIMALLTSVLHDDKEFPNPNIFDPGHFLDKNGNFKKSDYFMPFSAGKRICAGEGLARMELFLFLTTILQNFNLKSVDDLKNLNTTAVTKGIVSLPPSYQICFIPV

Cytochrome P450 2D6 = Cytochrome P450 2D6 (Homo sapiens, UniProt P10635); assay: Inhibition of human CYP2D6 after 20 to 50 mins by high-throughput fluorescence assay; type: ADME
[8] = Intrinsic clearance in human hepatocytes measured per 10^6 cells; type: ADME, cell-based, Hepatocyte; conditions: read-out: CLH; method in brief: as §1
[9] = Apparent permeability across apical to basolateral side in human Caco2 cells by LC-MS/MS analysis; type: ADME, cell-based; conditions: Caco-2, read-out: permeability
[10] = target: Potassium voltage-gated channel subfamily E member 1 (Homo sapiens, UniProt P15382); assay: Inhibition of human cardiac slowly activating delayed rectifier K+ channel expressed in CHO cells by electrophysiology assay; type: cell-based
Cytochrome P450 1A2 = target: T3, Cytochrome P450 1A2 (Homo sapiens, UniProt P05177); assay: Inhibition of human recombinant CYP1A2 after 20 to 50 mins by high-throughput fluorescence assay; type: ADME; conditions: recombinant enzyme
T3 sequence (P05177 whole entry): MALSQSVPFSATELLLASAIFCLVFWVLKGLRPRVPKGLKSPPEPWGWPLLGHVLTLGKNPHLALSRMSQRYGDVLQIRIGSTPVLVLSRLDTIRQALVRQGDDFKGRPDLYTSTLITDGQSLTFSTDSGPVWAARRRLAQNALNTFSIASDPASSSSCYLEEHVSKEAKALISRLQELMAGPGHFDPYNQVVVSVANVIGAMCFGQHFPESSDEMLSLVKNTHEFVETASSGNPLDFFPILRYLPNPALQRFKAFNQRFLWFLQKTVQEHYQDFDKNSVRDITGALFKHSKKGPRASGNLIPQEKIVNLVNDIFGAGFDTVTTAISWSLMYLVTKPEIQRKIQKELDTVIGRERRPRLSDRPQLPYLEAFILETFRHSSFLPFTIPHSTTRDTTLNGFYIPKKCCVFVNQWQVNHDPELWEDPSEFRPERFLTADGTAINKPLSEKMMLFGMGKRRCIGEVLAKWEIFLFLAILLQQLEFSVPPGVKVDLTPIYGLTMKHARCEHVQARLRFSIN

[11] = Inhibition of mouse GPR103A receptor expressed in CHO cells by IP-1 assay; type: cell-based; method in brief: as §2
Cytochrome P450 2C9 = Cytochrome P450 2C9 (Homo sapiens, UniProt P11712); assay: Inhibition of human recombinant CYP2C9 after 20 to 50 mins by high-throughput fluorescence assay; type: ADME; conditions: recombinant enzyme
Cytochrome P450 3A4 = Cytochrome P450 3A4 (Homo sapiens, UniProt P08684); assay: Inhibition of human recombinant CYP3A4 after 20 to 50 mins by high-throughput fluorescence assay; type: ADME; conditions: recombinant enzyme
[12] = target: Voltage-gated inwardly rectifying potassium channel KCNH2 (Homo sapiens, UniProt Q12809); assay: Inhibition of human ERG expressed in CHO cells by electrophysiology assay; type: cell-based

Sequence of Sodium channel protein type 5 subunit alpha (Q14524 whole entry): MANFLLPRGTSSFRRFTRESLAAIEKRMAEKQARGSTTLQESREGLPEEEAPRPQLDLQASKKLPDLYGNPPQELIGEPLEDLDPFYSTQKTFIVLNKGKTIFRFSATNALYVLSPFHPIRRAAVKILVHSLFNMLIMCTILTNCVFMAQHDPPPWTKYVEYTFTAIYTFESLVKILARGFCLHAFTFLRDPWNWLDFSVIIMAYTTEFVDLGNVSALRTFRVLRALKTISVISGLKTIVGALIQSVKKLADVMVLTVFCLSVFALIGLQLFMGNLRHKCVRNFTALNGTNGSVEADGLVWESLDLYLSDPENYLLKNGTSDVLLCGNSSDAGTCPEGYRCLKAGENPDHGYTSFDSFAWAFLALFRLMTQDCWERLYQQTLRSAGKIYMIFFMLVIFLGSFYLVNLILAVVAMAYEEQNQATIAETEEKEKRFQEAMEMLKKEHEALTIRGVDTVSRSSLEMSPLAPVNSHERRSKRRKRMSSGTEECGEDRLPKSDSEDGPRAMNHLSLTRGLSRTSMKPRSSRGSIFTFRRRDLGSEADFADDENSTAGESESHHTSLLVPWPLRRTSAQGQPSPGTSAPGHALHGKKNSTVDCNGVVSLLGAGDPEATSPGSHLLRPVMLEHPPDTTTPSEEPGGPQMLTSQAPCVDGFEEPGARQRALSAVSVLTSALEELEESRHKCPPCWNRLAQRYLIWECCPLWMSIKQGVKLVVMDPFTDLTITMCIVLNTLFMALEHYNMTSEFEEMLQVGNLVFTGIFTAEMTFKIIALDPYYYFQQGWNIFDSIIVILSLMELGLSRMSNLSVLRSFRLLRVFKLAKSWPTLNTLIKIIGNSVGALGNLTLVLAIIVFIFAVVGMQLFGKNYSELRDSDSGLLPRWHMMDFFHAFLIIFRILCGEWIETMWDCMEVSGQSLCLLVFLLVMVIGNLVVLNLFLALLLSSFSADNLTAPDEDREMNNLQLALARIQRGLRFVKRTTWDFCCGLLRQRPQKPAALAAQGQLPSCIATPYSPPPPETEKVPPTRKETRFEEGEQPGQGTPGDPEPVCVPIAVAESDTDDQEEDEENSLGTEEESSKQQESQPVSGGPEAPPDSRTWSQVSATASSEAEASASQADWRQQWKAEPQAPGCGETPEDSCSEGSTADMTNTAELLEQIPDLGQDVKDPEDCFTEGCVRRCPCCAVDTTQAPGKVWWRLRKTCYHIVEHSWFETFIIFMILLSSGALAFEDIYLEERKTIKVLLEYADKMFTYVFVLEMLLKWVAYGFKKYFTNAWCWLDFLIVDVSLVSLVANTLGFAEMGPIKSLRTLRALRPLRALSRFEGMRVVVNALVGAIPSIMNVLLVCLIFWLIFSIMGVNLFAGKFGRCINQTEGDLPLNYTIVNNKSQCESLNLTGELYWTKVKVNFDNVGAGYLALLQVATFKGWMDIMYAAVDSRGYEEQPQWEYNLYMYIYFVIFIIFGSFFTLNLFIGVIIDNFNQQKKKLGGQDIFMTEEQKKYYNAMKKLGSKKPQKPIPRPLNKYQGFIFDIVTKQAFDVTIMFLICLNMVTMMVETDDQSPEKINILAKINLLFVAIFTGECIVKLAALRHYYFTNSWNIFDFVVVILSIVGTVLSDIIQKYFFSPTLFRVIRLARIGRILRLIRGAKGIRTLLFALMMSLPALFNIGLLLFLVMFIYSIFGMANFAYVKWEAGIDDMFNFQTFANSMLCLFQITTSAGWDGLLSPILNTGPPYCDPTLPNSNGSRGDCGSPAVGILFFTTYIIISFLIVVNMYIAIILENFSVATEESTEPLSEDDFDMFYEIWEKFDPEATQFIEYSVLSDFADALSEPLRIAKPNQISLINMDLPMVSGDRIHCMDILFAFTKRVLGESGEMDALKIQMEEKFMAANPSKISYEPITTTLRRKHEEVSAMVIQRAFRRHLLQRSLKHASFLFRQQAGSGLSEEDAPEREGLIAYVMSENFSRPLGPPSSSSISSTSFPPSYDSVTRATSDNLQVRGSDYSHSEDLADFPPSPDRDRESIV
Sequence of Cytochrome P450 2D6 (P10635 whole entry): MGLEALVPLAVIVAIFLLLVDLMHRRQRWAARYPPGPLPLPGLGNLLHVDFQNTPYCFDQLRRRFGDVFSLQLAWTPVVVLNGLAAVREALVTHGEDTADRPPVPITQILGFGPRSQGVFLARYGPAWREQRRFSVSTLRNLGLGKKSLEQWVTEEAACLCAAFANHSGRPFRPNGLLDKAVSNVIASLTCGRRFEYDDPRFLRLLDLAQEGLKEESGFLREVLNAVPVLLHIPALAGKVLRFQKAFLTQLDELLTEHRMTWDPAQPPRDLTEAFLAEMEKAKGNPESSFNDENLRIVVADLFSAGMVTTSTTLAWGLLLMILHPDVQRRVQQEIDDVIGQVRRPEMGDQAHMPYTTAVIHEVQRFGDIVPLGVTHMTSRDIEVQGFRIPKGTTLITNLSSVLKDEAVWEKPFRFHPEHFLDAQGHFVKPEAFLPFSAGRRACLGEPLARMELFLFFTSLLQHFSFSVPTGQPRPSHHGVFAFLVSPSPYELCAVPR
Sequence of Cytochrome P450 2C19 (P33261 whole entry): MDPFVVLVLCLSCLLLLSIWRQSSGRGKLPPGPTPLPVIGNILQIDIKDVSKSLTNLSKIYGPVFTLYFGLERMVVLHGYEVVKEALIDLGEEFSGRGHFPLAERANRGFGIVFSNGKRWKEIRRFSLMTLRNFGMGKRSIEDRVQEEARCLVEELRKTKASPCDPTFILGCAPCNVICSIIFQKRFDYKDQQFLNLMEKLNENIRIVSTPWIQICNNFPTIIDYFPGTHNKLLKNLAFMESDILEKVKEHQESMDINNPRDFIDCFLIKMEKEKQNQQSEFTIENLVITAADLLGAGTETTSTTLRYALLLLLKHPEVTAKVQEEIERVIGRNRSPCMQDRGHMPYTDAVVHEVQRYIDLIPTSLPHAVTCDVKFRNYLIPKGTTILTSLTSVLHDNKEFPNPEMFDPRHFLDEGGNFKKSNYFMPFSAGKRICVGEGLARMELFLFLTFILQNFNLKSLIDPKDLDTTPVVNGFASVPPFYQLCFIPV
Sequence of Cytochrome P450 3A4 (P08684 whole entry): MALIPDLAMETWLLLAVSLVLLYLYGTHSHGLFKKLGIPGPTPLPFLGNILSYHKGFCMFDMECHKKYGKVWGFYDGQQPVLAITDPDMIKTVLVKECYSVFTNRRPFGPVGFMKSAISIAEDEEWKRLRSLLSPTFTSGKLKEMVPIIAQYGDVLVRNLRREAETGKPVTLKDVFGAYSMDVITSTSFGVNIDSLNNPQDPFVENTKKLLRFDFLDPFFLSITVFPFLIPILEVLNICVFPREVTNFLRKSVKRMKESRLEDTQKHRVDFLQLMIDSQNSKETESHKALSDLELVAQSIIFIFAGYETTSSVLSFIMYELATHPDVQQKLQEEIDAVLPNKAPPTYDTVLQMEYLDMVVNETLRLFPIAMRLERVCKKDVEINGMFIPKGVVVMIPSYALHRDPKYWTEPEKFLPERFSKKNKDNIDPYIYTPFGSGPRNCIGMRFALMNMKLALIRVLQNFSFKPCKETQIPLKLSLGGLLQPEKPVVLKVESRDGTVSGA
Sequence of Cytochrome P450 2C9 (P11712 whole entry): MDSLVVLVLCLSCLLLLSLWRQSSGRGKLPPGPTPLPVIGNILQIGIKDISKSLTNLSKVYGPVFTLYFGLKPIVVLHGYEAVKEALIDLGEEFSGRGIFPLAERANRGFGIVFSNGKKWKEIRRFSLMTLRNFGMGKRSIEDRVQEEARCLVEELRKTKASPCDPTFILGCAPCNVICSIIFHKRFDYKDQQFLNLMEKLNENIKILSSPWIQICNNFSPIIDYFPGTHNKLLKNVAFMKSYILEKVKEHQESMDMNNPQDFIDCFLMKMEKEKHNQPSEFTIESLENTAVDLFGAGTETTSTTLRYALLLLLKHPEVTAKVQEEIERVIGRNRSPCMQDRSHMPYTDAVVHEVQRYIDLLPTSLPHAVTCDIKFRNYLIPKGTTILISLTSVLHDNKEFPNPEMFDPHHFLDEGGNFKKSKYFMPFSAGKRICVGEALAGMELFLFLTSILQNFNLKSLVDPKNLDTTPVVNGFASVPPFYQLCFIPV

Compound: Cc1cc2cc(C(=O)N3CCc4cc(CN(C)C)ccc4C3)n(C)c2cn1
logD [1]: 1.3
IC50 [2]: 18900 nM

Compound: CN(C)Cc1ccc2c(c1)CCN(C(=O)c1cc3cc(C(F)(F)F)ncc3n1C)C2
logD [1]: 1.8
IC50 [2]: 3300 nM

Compound: C#Cc1cc2cc(C(=O)N3CCc4cc(CN(C)C)ccc4C3)n(C)c2cn1
logD [1]: 1.2
IC50 [2]: 6000 nM

Compound: CN(C)Cc1ccc2c(c1)CCN(C(=O)c1cc3ccncc3n1C)C2
logD [1]: 0.9
IC50 [2]: 2900 nM

Compound: CC1Cc2cc(CN(C)C)ccc2CN1C(=O)c1cc2cc(Br)ncc2n1C (racemic)
logD [1]: 2.1
IC50 [2]: 710 nM

Compound: CN(C)Cc1ccc2c(c1)CCN(C(=O)c1cc3cc(-c4ccccc4)ncc3n1C)C2
logD [1]: 3
IC50 [2]: > 41000 nM

The next molecules have a lower IC50 [2] than those just listed; values first:

logD [1]: 1.7
solubility at 18 h [3]: > 1000 µM
IC50 [4]: 280 nM
IC50 [2]: 240 nM
inhibition (INH) (Cytochrome P450 2C19): Not Active
microsomal CLint [6]: 16 µL/min/mg
IC50 [7]: 100 nM
inhibition (INH) (Cytochrome P450 2C8): Not Active
IC50 (Cytochrome P450 2D6): > 20000 nM
hepatocyte CLint [8]: 5.3 µL/min/1e6 cells
Papp A→B [9]: 13.2 ×10⁻⁶ cm/s
IC50 [10]: > 33000 nM
inhibition (INH) (Cytochrome P450 1A2): Not Active
IC50 [11]: 330 nM
inhibition (INH) (Cytochrome P450 2C9): Not Active
inhibition (INH) (Cytochrome P450 3A4): Not Active
Compound: CN(C)Cc1ccc2c(c1)CCN(C(=O)c1cc3cc(Br)ncc3n1C)C2
IC50 [5]: > 33000 nM

logD [1]: 2
IC50 [2]: 130 nM
Compound: CN(C)Cc1ccc2c(c1)CCN(C(=O)c1cc3cc(I)ncc3n1C)C2

logD [1]: 1.5
IC50 [2]: 570 nM
Compound: CN(C)Cc1ccc2c(c1)CCN(C(=O)c1cc3cc(Cl)ncc3n1C)C2

logD [1]: 2.1
IC50 [2]: 110 nM
Compound: CC1CN(C(=O)c2cc3cc(Br)ncc3n2C)Cc2ccc(CN(C)C)cc21 (racemic)

logD [1]: 3
solubility at 18 h [3]: 62 µM (≈ 23.7 µg/mL)
IC50 [4]: 70 nM
IC50 [2]: 70 nM
microsomal CLint [6]: 156 µL/min/mg
IC50 [7]: 80 nM
IC50 (Cytochrome P450 2D6): 2900 nM
hepatocyte CLint [8]: 40 µL/min/1e6 cells
Papp A→B [9]: 7.8 ×10⁻⁶ cm/s
IC50 [10]: 10500 nM
IC50 [11]: 90 nM
Compound: CN(C)Cc1ccc2c(c1)CCN(C(=O)c1cc3cc(Cl)ccc3n1C)C2
IC50 [5]: 10300 nM
IC50 [12]: 4900 nM

logD [1]: 2.2
IC50 [2]: 500 nM
Compound: CC1c2ccc(CN(C)C)cc2CCN1C(=O)c1cc2cc(Br)ncc2n1C (racemic)
